Paper PMC5767168 (The Biochemical journal, 2011)

Tests used:
[1] = system: rat primary hippocampal neurons; assay: Dendritic spine morphology, DiI staining; format: cell-based; details: for induction of dendritic varicosities: 3 μM peptide, 72 h
[2] = Electron microscopy of fibril formation in DMEM; format: physicochemical; details: 10 μM peptide, 37°C
How it was run: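 Peptide was dissolved in 60 mM NaOH, diluted into cell culture medium and sonicated 1 min. It was then incubated at 10 μM in DMEM without serum or cells at 37°C. Morphology was examined by electron microscopy periodically over several days, including 24 and 48 h.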

[3] = CD spectroscopy of conformational transition in phosphate buffer; format: physicochemical; details: 10 μM peptide, 10 mM sodium phosphate pH 7.4, 25°C; for appearance of the solution at 48–72 h of incubation: agitation; for kinetics of conformational transition by CD, in words: agitation 200 rev./min
How it was run: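 HFIP-treated peptide films were dissolved in 60 mM NaOH, diluted with water, sonicated 1 min, then diluted with 20 mM sodium phosphate (pH 7.4) to 10 μM. Samples were incubated at 25°C with orbital agitation at 200 rev./min. CD spectra (190–260 nm, 1-mm path) were taken every 2 h for 12 h, then at 24, 48 and 72 h, and background-subtracted. Three independent experiments were run.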

[4] = Electron microscopy of fibril formation in phosphate buffer; format: physicochemical; details: sodium phosphate pH 7.4, 25°C, 96 h
How it was run: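 HFIP-treated peptide was dissolved in 60 mM NaOH, sonicated and diluted in sodium phosphate (pH 7.4). It was incubated at 25°C with orbital agitation at 200 rev./min. Aliquots were applied to glow-discharged carbon-coated Formvar grids for 20 min, fixed in 2.5% glutaraldehyde for 4 min, stained with 1% uranyl acetate for 3 min, air-dried and imaged by TEM. Three independent experiments were run.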

[5] = CD spectroscopy of conformational transition in DMEM; format: physicochemical; details: 10 μM peptide, 37°C
How it was run: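 Peptide was dissolved in 60 mM NaOH, diluted into cell culture medium and sonicated 1 min. It was then incubated at 10 μM in DMEM without serum or cells at 37°C. Conformation was followed by CD periodically over several days.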

Substance: Aβ42: Aβ (amyloid β-protein) comprising 42 amino acids, wild-type
- induction of dendritic varicosities [1]: abundant varicosities
- effect at 10 μM in the dendritic spine assay ([1]; 10 μM peptide, initial experiments): overt cell death
- time by which the fibrillation process appeared complete (electron microscopy) [2]: ≤ 24 h

Substance: [Met(O2)^35]Aβ40 [Aβ40-sulfone]
- appearance of the solution at 48–72 h of incubation [3]: free of particulate material or precipitates

Substance: [Met(O2)^35]Aβ42 [Aβ42-sulfone]
- kinetics of conformational transition by CD, in words [3]: behaved similarly to WT Aβ42
- induction of dendritic varicosities [1]: abundant varicosities
- time by which the fibrillation process appeared complete (electron microscopy) [2]: ≤ 24 h

Substance: [Met(O)^35]-Aβ42 [Aβ42-sulfoxide]
- kinetics of conformational transition by CD, in words [3]: did not change during the first 24 h
- induction of dendritic varicosities [1]: little induction of varicosities

Substance: [Met(O)^35]Aβ40 [Aβ40-sulfoxide]
- appearance of the solution at 48–72 h of incubation [3]: free of particulate material or precipitates
- abundance of fibrils by electron microscopy [4]: scarce relative to those of WT Aβ40 or Aβ40-sulfone
- kinetics of conformational transition by CD in medium, in words [5]: somewhat slower
